Screening results: PubChem, several laboratories
Compounds with a hit are over-represented: about 2.4% of the library has one in this group of screens.
TMEM16A act = activators or potentiators of mouse TMEM16A chloride channel | Q8BHY3 | HEK293 TMEM16A/YFP-H148Q/I152L, iodide quench fluorescence; hits give low values | B-score at 10 µM | 0.3% of 340,000 active;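 active means fluorescence-ratio B-score plate-corrected deviation score at least 3 library SD below zero, with starting fluorescence score within 5 deviations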;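 further: channel opened by trigger with iodide after compound preincubation; score built on the fluorescence ratio of max minus min over baseline; more negative score means more quench and so TMEM16A activation or potentiation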
Apaf1 inhib = blocks human Apaf-1 apoptosome activity | O14727 | reconstituted apoptosome caspase-3 activity, DEVD-Rh110 fluorescence | inhibition, % at 20 µM | 0.71% of 330,000 active | AID 489030; active means inhibition of at least 40% at 20 µM;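 further: plate controls were DMSO wells for no effect and DEVD-CHO caspase inhibitor wells for full effect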
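System – cell-free apoptosome with Apaf-1, procaspase-3 and caspase-9 · Buffer or medium – pH 7.5 Hepes buffer with CHAPS, BSA, DTT · Also added – cytochrome c with DEVD-Rh110 · Times – 30 min compound preincubation, 50 min activation, room temperature · Technique – Rh110 fluorescence intensity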
UBC13 inh = inhibitors of human UBC13 polyubiquitin chain formation; P61088; TR-FRET; inhibition, % at 20 µM; 0.47% of 330,000 active; AID 485273; in the data active means inhibition above about 45%, passing the limit was not always enough
Target sequence (P61088 whole entry, looked up): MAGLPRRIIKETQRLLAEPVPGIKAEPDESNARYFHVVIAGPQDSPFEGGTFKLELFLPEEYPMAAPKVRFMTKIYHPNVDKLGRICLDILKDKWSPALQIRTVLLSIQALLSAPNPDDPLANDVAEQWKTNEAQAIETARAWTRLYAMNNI
DNA FID counter = counter-screen for HCV NS3 helicase inhibitors: DNA intercalator displacement | DNA fluorescent intercalator displacement, fluorescence | inhibition, % at 7.9 µM | 0.17% of 290,000 active; in the data active means inhibition above about 37%;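 further: 0% = vehicle and 100% = reference compound; higher means more ethidium bromide displaced from hairpin DNA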
TMEM16A inh = mouse TMEM16A channel inhibition, primary screen; normalized B-score (activity score, 25-100; higher = stronger inhibition) at 10 µM; Q8BHY3; HEK293 TMEM16A/YFP iodide influx fluorescence, ionomycin; 1.2% of 310,000 active;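 active means ratio plate-corrected score three or more library SD toward inhibition, starting fluorescence score within five deviations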;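 further: score derived from kinetic fluorescence span divided by baseline fluorescence per well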
Casp3 UBC13 ctr = counter-screen for UBC13 inhibitors: human caspase-3 inhibition; 4% of 1,400 active; inhibition, % at 20 µM; shares compounds with UBC13 inh; Recombinant caspase-3, Caspase-Glo 3/7 luminescence, 60 min;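 active means mean inhibition across replicates above about 26%, limit read from the data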;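 further: plate controls were DMSO with caspase-3 for no effect and DMSO wells lacking enzyme for full effect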
Target sequence (P42574 whole entry, looked up): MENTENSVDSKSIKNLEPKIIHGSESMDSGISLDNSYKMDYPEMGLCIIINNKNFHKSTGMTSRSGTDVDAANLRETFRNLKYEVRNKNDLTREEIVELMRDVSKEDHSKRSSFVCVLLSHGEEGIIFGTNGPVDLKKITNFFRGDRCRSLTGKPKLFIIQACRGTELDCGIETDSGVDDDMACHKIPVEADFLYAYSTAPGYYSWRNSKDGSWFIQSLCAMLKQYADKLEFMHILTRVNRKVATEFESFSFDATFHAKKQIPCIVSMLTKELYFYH
UBC13 confirm = confirmation of human UBC13 polyubiquitin inhibitors. shares compounds with UBC13 inh. UBC13 polyubiquitination, TR-FRET, biochemical. inhibition, % at 10 µM. 68% of 1,400 active. AID 488859; in the data active means inhibition above about 45%
Apaf-1 inh conf = confirmation of Apaf-1 inhibitors; shares compounds with Apaf1 inhib; reconstituted apoptosome, caspase-3 DEVD-Rh110 fluorescence; inhibition, % at 20 µM; 25% of 1,800 active; AID 504614;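 active means mean inhibition of at least 40% at 20 µM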;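 further: plate controls were DMSO wells for no effect and DEVD-CHO caspase inhibitor control wells for full effect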
Rh110 quench = interferes with Rh110 fluorescence, flagging false Apaf-1 inhibitors. 1,800 tested, under 10 active. shares compounds with Apaf1 inhib. Rh110 fluorescence interference, quenched caspase reaction. activation (fluorescence interference), % at 20 µM;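 active means signal rise of 40% or more at 20 µM, treated as a fluorescence artifact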
Fluor interf inh = Apaf-1 inhibitor counter-screen fluorescence artifact. shares compounds with Apaf1 inhib. fluorescence interference counterscreen, Apaf-1 assay format. IC50, µM. 460 tested, under 10 active; call rule not given here
TMEM16A reconf = re-confirmation of mouse TMEM16A chloride channel inhibitors. HEK293 TMEM16A/YFP-H148Q, iodide quench fluorescence; ionomycin added to raise cell calcium. shares compounds with TMEM16A inh. inhibition, % at 10 µM. 39% of 2,300 active. AID 652189;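 active means mean duplicate percent inhibition, scaled so buffer wells are 0 and the reference blocker 100, over three buffer SD above buffer mean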
TMEM16A Ca cntr = counter-screen for TMEM16A inhibitors: effect on calcium mobilization; 2% of 2,300 active; TMEM16A/YFP HEK293, Fluo4 calcium mobilization; calcium response (% of ionomycin), % at 10 µM; shares compounds with TMEM16A inh; AID 652231;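 active means duplicate-averaged calcium signal over 20% of the ionomycin maximum, relative to buffer baseline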;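 further: each well's signal is peak minus trough fluorescence divided by its pre-addition baseline; 0% = buffer wells and 100% = ionomycin wells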
Parental YFP cnt = parental YFP-HEK293 iodide quench counter-screen activity; shares compounds with TMEM16A inh; ionomycin; YFP ratio F(max-min)/F0 at 10 µM; 2,300 tested, under 10 active; AID 652233;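 active means yellow fluorescent protein signal ratio exceeding the buffer control mean by over 5 SD of those controls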;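 further: ratio is mean of duplicate wells from kinetic YFP trace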
ClC-1 rat inh = selectivity of TMEM16A inhibitors: inhibition of rat ClC-1 chloride channel. AID 652236. shares compounds with TMEM16A inh. 2,300 tested, under 10 active. CHO ClC-1-YFP, iodide influx fluorescence quench; iodide control reads 0, buffer control 100. ratio percent, % at 10 µM;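 active means duplicate-mean ratio percent above the mean of iodide-only control wells, which defines zero, plus 5 of their SD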;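 further: higher percent means stronger block of ClC-1 iodide influx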
Active calls of the source: *; i = inactive; nt = no result given; ! = not confirmed by another sample.

SMILES	TMEM16A act	Apaf1 inhib	UBC13 inh	DNA FID counter	TMEM16A inh	Casp3 UBC13 ctr	UBC13 confirm	Apaf-1 inh conf	Rh110 quench	others
O=C(c1cccs1)N1CCC(c2nc3c(nnn3Cc3c(Cl)cccc3Cl)c(=O)[nH]2)CC1	i	21.2	7.0	-38.4	i	nt	nt	nt	nt
CCOC(=O)N1CCN(C(=O)C(=O)Nc2sc3c(c2C(=O)O)CC(C)(C)OC3)CC1	i	3.5	-7.2	-50.6	i	nt	nt	nt	nt
COC(=O)c1c(NC(=O)c2nc3ccccc3s2)sc2c1CC(C)(C)NC2(C)C	i	58.2*	97.1*	-4.6	i	-3.1	87.0*	17.9	7.1
COc1ccc(OC)c2sc(N(CCN(C)C)C(=O)c3cc(Cl)sc3Cl)nc12	i	5.5	10.3	3.7	i	nt	nt	nt	nt
c1ccc(Nc2nc(NCc3ccco3)c3ccccc3n2)cc1	i	16.2	48.0*	18.6	25*	-0.8	76.5*	nt	nt	TMEM16A reconf=47.0%*;TMEM16A Ca cntr=i;Parental YFP cnt=-1.14;ClC-1 rat inh=-8.5
CN1/C(=C\C(=O)COc2ccc3c(c2)OCO3)C(C)(C)c2ccccc21	i	20.5	-20.4	-18.5	i	nt	nt	nt	nt	TMEM16A reconf=i;TMEM16A Ca cntr=i;Parental YFP cnt=-0.727;ClC-1 rat inh=4.5
C#CCOCCOCCOCCNc1nc(N2CCN(C(=O)[C@H](Cc3cc4ccccc4[nH]3)n3cc([C@@H](N)C(C)CC)nn3)CC2)nc(N2CCN(C(=O)[C@H](CCCCN)n3cc([C@@H](N)CC(C)C)nn3)CC2)n1 (stereo partly drawn)	nt	41.3*	97.6*	44.5*	i	-1.9	115.6*	6.9	6.9
O=C(NCCc1nc2ccccc2[nH]1)/C(=C/c1ccco1)NC(=O)c1ccc(Br)o1	i	-3.3	-12.6	-3.0	i	nt	nt	nt	nt
CCN1CCN(S(=O)(=O)c2ccc(Cl)c(C(=O)N(C)Cc3cccs3)c2)CC1	i	57.8*	48.8*	nt	nt	-3.0	54.6*	31.2	1.1
CCOc1ccc(C(=O)Nc2sc3c(c2C(=O)OC)CC(C)(C)NC3(C)C)cc1	i	40.6*	51.6*	6.5	i	-1.0	23.6	9.0	11.8
NC(N)=N/N=C/c1ccc2cccc(OCc3ccccc3)c2n1	i	4.4	50.1*	11.2	25*	-0.6	41.2	nt	nt	TMEM16A reconf=i;TMEM16A Ca cntr=i;Parental YFP cnt=-1.01;ClC-1 rat inh=-13.5
COC(=O)C1=C(C)N(Cc2ccccc2)C(=NCCc2c[nH]c3ccccc23)N[C@H]1c1cccc(C(F)(F)F)c1	i	78.0*	74.0*	nt	nt	0.7	86.3*	42.7*	0.5	Fluor interf inh=>100
NC1=NC[C@H](Cc2ccccc2)N1CCCCC1CCCCC1	i	66.9*	85.7*	nt	25*	-1.5	80.5*	nt	nt	TMEM16A reconf=38.0%*;TMEM16A Ca cntr=i;Parental YFP cnt=-1.03;ClC-1 rat inh=-12.5
CN1CCN(/N=C/c2ccc(N(C)c3ccccc3)cc2)CC1	i	10.7	-3.8	-0.3	i	nt	nt	nt	nt
COc1ccc(C(CCN2CCCCC2)c2c(OC)cc(OC)c3c(-c4ccccc4)cc(=O)oc23)cc1 (stereo not drawn)	i	54.5*	67.9*	nt	i	-4.2	36.8	26.7	6.3
CCCCc1nc2c(C)c(N)cnc2n1Cc1cccc([N+](=O)[O-])c1	i	-2.7	11.1	-11.3	i	nt	nt	nt	nt
CC(C)C[C@@H]1CN=C(N)N1C[C@@H]1CCCN1C[C@@H](C(C)C)N1C[C@@H](Cc2ccccc2)N(CCCC2CCCC2)C1=N	nt	54.8*	78.1*	nt	nt	-4.5	76.5*	12.5	-1.2
CN(C)CCCNc1cc(C(C)(C)C)nc2c(-c3ccc(Cl)cc3)cnn12	i	58.3*	88.7*	24.0	i	-0.9	94.7*	38.1	25.4
COC(=O)C1=C(C)N(CC2CC2)C(=NCc2cccc(C(F)(F)F)c2)N[C@H]1c1ccccc1	i	57.1*	66.5*	nt	nt	3.3	74.9*	13.6	12.1
CCN(Cc1ccccc1)C(c1ccccn1)c1nnnn1C(C)(C)CC (stereo not drawn)	i	2.6	2.1	-24.1	i	nt	nt	nt	nt
COc1cccc(-c2sc3ccc(OC)cc3c2-c2ccc(OCCN(C)C)cc2)c1	i	75.4*	84.2*	nt	nt	-0.5	90.1*	23.4	20.0
CCCCCCCCCCCCC/C=C/[C@@H](O)[C@@H](N)CO	i	79.2*	107.8*	nt	i	-3.3	114.2*	37.2	18.2
Cc1ccccc1CSc1ccc(S(=O)(=O)N2CCCC2)cn1	i	10.7	9.6	nt	nt	nt	nt	nt	nt
Cc1ccc(S(=O)(=O)NCCC(=O)NCC(c2ccco2)N2CCCCC2)cc1C (stereo not drawn)	i	-0.2	2.6	nt	i	nt	nt	nt	nt
OCCN1CCN(CC/C=C2/c3ccccc3Sc3ccc(Cl)cc32)CC1	i	43.4*	74.5*	nt	i	4.4	60.1*	12.2	5.8
SMILES	TMEM16A act	Apaf1 inhib	UBC13 inh	DNA FID counter	TMEM16A inh	Casp3 UBC13 ctr	UBC13 confirm	Apaf-1 inh conf	Rh110 quench	others
CCc1ccc(OCC(O)CN2CCC(CN3C(=O)c4cccc5cccc(c45)C3=O)CC2)cc1 (stereo not drawn)	i	42.0*	61.1*	9.3	i	4.4	64.6*	13.3	-9.8
CN1C(=O)OC(C)(C)C1=O	i	10.4	-13.4	nt	i	nt	nt	nt	nt
c1ccc(-n2nnc3c(N4CCOCC4)ncnc32)cc1	i	-4.8	2.1	0.1	i	nt	nt	nt	nt
O=C(NCCCN1CCc2ccccc2C1)C1CCN(c2nnc(-n3cccc3)s2)CC1	i	51.3*	31.7	2.8	i	nt	nt	24.5	9.3
O=C1OC(=O)c2cc([N+](=O)[O-])ccc21	i	3.8	5.3	nt	nt	nt	nt	nt	nt
Cc1ccc(OCc2cnc(Cl)s2)c(C)c1	i	5.4	0.5	-1.1	i	nt	nt	nt	nt
CCCCCCCCCCCCCCCCn1cc[n+](C)c1	i	79.9*	73.2*	11.6	25*!	-3.1	98.9*	43.8*	13.9	Fluor interf inh=>100
c1cc2c3c(cccc3c1)NC1(CCCCC1)N2	i	21.8	-21.4	1.8	i	nt	nt	nt	nt
